Measured values gathered from unrelated publications.
Each line is one published result; the experiments were not run side by side.
Target: Maternal embryonic leucine zipper kinase (MELK, Homo sapiens, UniProt Q14680)

For `COc1ccc2oc(-c3ccc4nc(N)oc4c3)c/c(=N\c3ccccc3NC(=O)CCN)c2c1`, the remaining binding was 99% (binding; 1 µM).
`C#Cc1cc(-c2cc(Nc3nc(N[C@@H](C)c4ccc(F)cn4)ncc3Cl)n[nH]2)ccc1C=O` has an inhibition of 34.3% (enzyme activity; inhibitor; 0.2 µM).
`CO[C@@H]1[C@H](N(C)C(=O)c2ccccc2)C[C@H]2O[C@]1(C)n1c3ccccc3c3c4c(c5c6ccccc6n2c5c31)C(=O)NC4` gave an inhibition of 60% (enzyme activity; inhibitor; 1 µM).
The remaining signal of `C[C@H]1CC[C@H](n2c3cnccc3c3cnc(Nc4ccc5c(n4)CCN(C(=O)CO)C5)nc32)CC1` is reported as 24% (cell-free assay; 1 µM).
`C1=C/COCc2cc(ccc2OCCN2CCCC2)Nc2nccc(n2)-c2cccc(c2)COC/1` gave a remaining binding of 84% (binding; 0.1 µM).
For `CN1CCN(C(=O)c2ccc(NC(=O)Nc3ccc(N(C)c4ccnc(Nc5ccc(CS(C)(=O)=O)cc5)n4)cc3)cc2)CC1`, the remaining binding was 81% (binding; 1 µM).
`CC#CC(=O)N1CCC[C@H]1c1nc(-c2ccc(C(=O)Nc3ccccn3)cc2)c2c(N)nccn12` has an inhibition of 41% (enzyme activity; inhibitor; 1 µM).
With `CCCCC(=O)Nc1ccc(-c2ccc3ncn(CCC)c(=O)c3c2)cn1` the remaining binding was 86% (binding; competition with immobilised ligand; 0.5 µM).
